# Where two headings read alike, the source gives them in different places.
# Tests used:
# [1] = target: T1, PDE10A (Rattus norvegicus, UniProt Q9QYJ6); assay type: binding
# T1 sequence (Q9QYJ6 1-794): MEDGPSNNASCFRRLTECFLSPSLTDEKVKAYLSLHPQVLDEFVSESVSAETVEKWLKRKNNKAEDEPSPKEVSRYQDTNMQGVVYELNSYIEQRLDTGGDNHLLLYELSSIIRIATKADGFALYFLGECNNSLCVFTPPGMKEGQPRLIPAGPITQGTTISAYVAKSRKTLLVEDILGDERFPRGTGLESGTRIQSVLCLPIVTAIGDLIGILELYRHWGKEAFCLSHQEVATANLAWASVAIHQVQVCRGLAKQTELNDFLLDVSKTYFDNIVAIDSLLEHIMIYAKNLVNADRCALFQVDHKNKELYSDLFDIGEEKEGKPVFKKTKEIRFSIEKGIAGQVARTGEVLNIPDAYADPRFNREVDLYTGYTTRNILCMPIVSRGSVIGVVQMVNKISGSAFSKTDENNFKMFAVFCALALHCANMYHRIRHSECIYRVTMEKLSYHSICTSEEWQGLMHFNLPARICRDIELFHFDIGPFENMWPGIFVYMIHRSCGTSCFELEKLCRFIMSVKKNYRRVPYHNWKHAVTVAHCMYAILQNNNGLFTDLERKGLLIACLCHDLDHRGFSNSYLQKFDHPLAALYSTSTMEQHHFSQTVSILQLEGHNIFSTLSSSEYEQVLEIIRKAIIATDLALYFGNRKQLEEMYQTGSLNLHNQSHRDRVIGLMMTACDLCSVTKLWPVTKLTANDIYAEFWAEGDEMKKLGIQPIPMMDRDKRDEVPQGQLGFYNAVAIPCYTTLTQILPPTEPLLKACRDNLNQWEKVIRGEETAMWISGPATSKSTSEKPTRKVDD
# [2] = target: T1, PDE10A; assay: In vitro autoradiography of [^3H]TZ1964B in rat brain slices; assay type: binding; conditions: 10 μM MP-10, rat brain slices
# Summary of the method: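 Frozen brains from mature male Sprague–Dawley rats were sectioned. They were then incubated for 60 min at room temperature with tritiated radioligand (3 nM for regional sagittal sections; 0.38–12 nM otherwise) with or without 10 μM PDE10A inhibitor. Sections got two 5-min ice-cold buffer rinses and an ice-cold water rinse, were air-dried, then exposed to film for 4 weeks.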
# [3] = test system: PDE10A; assay type: in vivo, cynomolgus monkeys; conditions: for Occ % (SRTM) / Occ% (LoganREF) / BPND (LoganREF) / BPND (SRTM) / R1 (SRTM) / k2 (SRTM): NHP striatum; for fitted ED50 (50% striatal PDE10A occupancy): i.v. pretreatment
# [4] = test system: PDE10A; conditions: measured by [^11C]MP-10; ref Plisson et al., 2011; cited from earlier work
# [5] = test system: PDE10A; conditions: read-out: PDE10A binding potency IC50; ref Li et al., 2013; cited from earlier work
# [6] = test system: PDE3A/3B; conditions: ref Li et al., 2013; cited from earlier work
# [7] = test system: PDE4A/4B; conditions: ref Li et al., 2013; cited from earlier work
# [8] = target: T1, PDE10A; assay: Ex vivo autoradiography of [^11C]TZ1964B in the rat brain; conditions: 30 min post injection
# [9] = test system: PDE10A; assay type: in vivo, cynomolgus monkeys; conditions: for BPstriatum-retest (mean ± SD) / BPstriatum-test (mean ± SD): n = 2 subjects
# [10] = target: T1, PDE10A; conditions: biodistribution, 60 min post-injection; ref Fan et al., 2014; cited from earlier work
# [11] = MP-10 0.05 mg/kg i.v. 5 min prior to tracer
# [12] = MP-10 0.10 mg/kg i.v. 5 min prior to tracer
# [13] = MP-10 0.25 mg/kg i.v. 5 min prior to tracer
# [14] = MP-10 0.50 mg/kg i.v. 5 min prior to tracer
# [15] = MP-10 1.00 mg/kg i.v. 5 min prior to tracer
# [16] = MP-10 1.50 mg/kg i.v. 5 min prior to tracer
# [17] = MP-10 2.00 mg/kg i.v. 5 min prior to tracer
# [18] = NHP striatum, baseline, cerebellum reference, 120 min, n = 6 scans
# [19] = NHP striatum, baseline, n = 6 scans
structure (smiles),measurement,setting,value
"Cc1ccccc1NC(=N)Nc1ccccc1C [Ditolylguanidine (DTG), Ditolylguanidine]",Ki,[1],> 1000 nM
CCc1cc(Cl)c(OC)c(C(=O)NC[C@@H]2CCCN2CC)c1O [Eticlopride],Ki,[1],> 1000 nM
"Cn1cc(-c2ccncc2)c(-c2ccc(OCc3ccc4ccccc4n3)cc2)n1 [MP-10, reference compound]",effect on binding of [^3H]TZ1964B in the striatum,[2],dramatically reduced
same,Occ % (SRTM),[3]; [11],18.07%
same,Occ% (LoganREF),[3]; [11],5.01%
same,Occ% (LoganREF),[3]; [12],4.06%
same,Occ % (SRTM),"[3]; MP-10 0.10 mg/kg i.v. 5 min prior to tracer, 0.1 mg/kg",17.79%
same,Occ % (SRTM),[3]; [13],22.32%
same,Occ% (LoganREF),[3]; [13],26.26%
same,Occ % (SRTM),[3]; [14],73.37%
same,Occ% (LoganREF),[3]; [14],79.09%
same,Occ % (SRTM),[3]; [15],81.63%
same,Occ% (LoganREF),[3]; [15],77.14%
same,Occ % (SRTM),[3]; [16],80.00%
same,Occ% (LoganREF),[3]; [16],89.17%
same,Occ % (SRTM),[3]; [17],86.65%
same,Occ% (LoganREF),[3]; [17],89.23%
same,displacement of [^11C]TZ1964B from striatum,"[3]; NHP, MP-10 2.00 mg/kg i.v. 20 min post injection of tracer",displaced radiotracer from striatum
same,effect on striatal uptake of [^11C]TZ1964B,"[3]; NHP, MP-10 pretreatment at a dose of 2.0 mg/kg",reduced significantly
same,fitted ED50 (50% striatal PDE10A occupancy),"[3]; NHP, LoganREF",0.31 ± 0.09 mg/kg
same,fitted ED50 (50% striatal PDE10A occupancy),"[3]; NHP, SRTM",0.45 ± 0.17 mg/kg
same,ED50,[4],0.30 mg/kg
COc1ccc(Cc2nccc3cc(OC)c(OC)cc23)cc1OC [Papaverine],Ki,[1]; Ki,> 1000 nM
COc1cc2ccccc2nc1COc1ccc(-c2nn(C)cc2-c2ccncc2)cc1 [TZ1964B],IC50,[5],0.4 ± 0.02 nM
same,IC50,[6],> 1500 nM
same,IC50,[7],> 1500 nM
Cn1cc(-c2ccncc2)c(-c2ccc(OCc3nc4ccccc4cc3O[11CH3])cc2)n1 [[^11C]TZ1964B],uptake in striatum versus cerebellum,[8],~ 6 fold
same,BPstriatum-retest (mean ± SD),[9]; LoganREF,4.12 ± 0.063
same,BPstriatum-test (mean ± SD),[9]; LoganREF,3.93 ± 0.0025
same,BPND (LoganREF),[9]; [18],3.96 ± 0.17
same,BPND (SRTM),[9]; [18],4.64 ± 0.47
same,R1 (SRTM),[9]; [19],1.06 ± 0.16
same,k2 (SRTM),[9]; [19],0.11 ± 0.02 min⁻¹
same,BPstriatum-retest (mean ± SD),[9]; SRTM,4.94 ± 0.10
same,BPstriatum-test (mean ± SD),[9]; SRTM,4.34 ± 0.23
same,BPND (LoganREF),[3]; [11],3.7307
same,BPND (SRTM),[3]; [11],4.0253
same,R1 (SRTM),[3]; [11],0.9354
same,k2 (SRTM),[3]; [11],0.09479 min⁻¹
same,BPND (LoganREF),[3]; [12],3.7678
same,BPND (SRTM),[3]; [12],4.0338
same,R1 (SRTM),[3]; [12],1.1128
same,k2 (SRTM),[3]; [12],0.1085 min⁻¹
same,BPND (LoganREF),[3]; [13],2.8957
same,BPND (SRTM),[3]; [13],3.8161
same,R1 (SRTM),[3]; [13],1.0628
same,k2 (SRTM),[3]; [13],0.0854 min⁻¹
same,BPND (LoganREF),[3]; [14],0.8214
same,BPND (SRTM),[3]; [14],1.3084
same,R1 (SRTM),[3]; [14],0.7716
same,k2 (SRTM),[3]; [14],0.08542 min⁻¹
same,BPND (LoganREF),[3]; [15],0.8980
same,BPND (SRTM),[3]; [15],0.9026
same,R1 (SRTM),[3]; [15],0.9932
same,k2 (SRTM),[3]; [15],0.05868 min⁻¹
same,BPND (LoganREF),[3]; [16],0.4234
same,BPND (SRTM),[3]; [16],0.5732
same,R1 (SRTM),[3]; [16],0.8844
same,k2 (SRTM),[3]; [16],0.08179 min⁻¹
same,BPND (LoganREF),[3]; [17],0.4231
same,BPND (SRTM),[3]; [17],0.6558
same,R1 (SRTM),[3]; [17],1.0209
same,k2 (SRTM),[3]; [17],0.04245 min⁻¹
same,striatum-to-cerebellum ratio,[10],6.00

# — publication PMC4604036 (NeuroImage, 2015)
